Jurkat NFkB inh: lowers PMA/ionomycin-induced NF-kB signal in Jurkat cells; inhibition, % at 4 µM; 330,000 tested, 0.53% active; PMA/ionomycin-induced NF-kB luciferase reporter, luminescence; in the data active = inhibition above about 50%
IMP-1 inh: blocks Pseudomonas aeruginosa IMP-1 metallo-beta-lactamase; purified IMP-1, nitrocefin hydrolysis, epi-absorbance fluorescence; inhibition, % at 5.6 µM; 290,000 tested, 0.45% active; AID 1556;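 active = inhibition above the mean plus 3 SD of all compounds in the same screening run, cut at about 4.5% in these data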;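 note: 0% = IMP-1 with DMSO and 100% = DMSO wells lacking enzyme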
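System: purified recombinant IMP-1 beta-lactamase. Medium: Zinc- and detergent-supplemented HEPES buffer, pH 7.1. Compound: one 5.6 µM dose […]. Schedule: 15 min preincubation plus 25 min reaction at 25 °C. Technique: Epi-absorbance fluorescence, 480 nm excitation, 530 nm emission.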
Mdm2-MdmX inh: human Mdm2/MdmX binding inhibition; O15151+Q00987; SaOS-2 split-luciferase Mdm2/MdmX complementation, luminescence; inhibition, % at 8 µM; 330,000 tested, 3% active;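 active = inhibition of at least 50% at 8 µM in the primary screen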
Target sequence (O15151 whole entry, looked up): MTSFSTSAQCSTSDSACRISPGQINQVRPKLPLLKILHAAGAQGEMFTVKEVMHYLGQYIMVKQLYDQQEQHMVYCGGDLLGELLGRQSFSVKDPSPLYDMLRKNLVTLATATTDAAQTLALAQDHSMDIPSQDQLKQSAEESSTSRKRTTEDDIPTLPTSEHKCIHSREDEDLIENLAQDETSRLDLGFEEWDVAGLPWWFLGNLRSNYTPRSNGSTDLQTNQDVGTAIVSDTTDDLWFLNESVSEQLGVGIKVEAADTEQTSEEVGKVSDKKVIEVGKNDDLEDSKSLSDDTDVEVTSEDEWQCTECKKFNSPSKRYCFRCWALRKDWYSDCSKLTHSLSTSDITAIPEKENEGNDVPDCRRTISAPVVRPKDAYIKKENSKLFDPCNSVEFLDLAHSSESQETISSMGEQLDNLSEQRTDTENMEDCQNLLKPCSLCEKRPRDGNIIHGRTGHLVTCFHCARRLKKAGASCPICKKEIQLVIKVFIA
Target sequence (Q00987 whole entry, looked up): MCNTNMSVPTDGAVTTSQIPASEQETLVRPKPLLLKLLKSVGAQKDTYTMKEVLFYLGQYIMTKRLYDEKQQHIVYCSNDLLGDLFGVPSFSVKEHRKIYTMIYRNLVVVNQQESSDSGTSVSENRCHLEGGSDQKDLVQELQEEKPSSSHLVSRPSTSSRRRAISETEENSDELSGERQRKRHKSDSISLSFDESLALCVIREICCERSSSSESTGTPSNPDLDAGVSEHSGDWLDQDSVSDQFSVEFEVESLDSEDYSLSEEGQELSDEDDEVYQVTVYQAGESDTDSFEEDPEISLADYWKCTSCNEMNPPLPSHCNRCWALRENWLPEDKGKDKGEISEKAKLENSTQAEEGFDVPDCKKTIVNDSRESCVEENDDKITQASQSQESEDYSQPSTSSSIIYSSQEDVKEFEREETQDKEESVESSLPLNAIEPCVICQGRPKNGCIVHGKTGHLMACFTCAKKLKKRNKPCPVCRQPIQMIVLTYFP
aSyn UTR inh: MLPCN primary screen, SNCA 5' untranslated region; alpha-synuclein 5'UTR reporter, inhibitor activity; inhibition, % (tested at 7.5 µM); 300,000 tested, 0.82% active; AID 1813; in the data active = inhibition above about 60%;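 note: H4 neuroglioblastoma cells stably carrying SNCA 5'UTR luciferase fusion; 0% = DMSO wells and 100% = positive control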
697 NFkB inh: inhibitors of the PMA/ionomycin-induced NF-kB reporter in 697 B cells | 330,000 tested, 0.33% active | 697 B-cell NF-kB luciferase reporter, 16 h | inhibition, % at 4 µM; in the data active = inhibition above about 35%
VIM-2 inhibitor: inhibitors of Pseudomonas aeruginosa VIM-2 metallo-beta-lactamase. 290,000 tested, 0.89% active. purified VIM-2, nitrocefin hydrolysis, epi-absorbance fluorescence. inhibition, % at 5.6 µM;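 active = inhibition above the mean of all tested compounds plus 3 SD, cutoff set per screening run, cut at about 7.5% in these data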;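 note: red hydrolysis product quenches plate fluorescence so inhibitors raise well fluorescence; 0% = enzyme with DMSO and 100% = DMSO without enzyme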
Jurkat NFkB conf: lowers PMA/ionomycin-induced NF-kB signal in Jurkat cells | shares compounds with Jurkat NFkB inh | Jurkat NF-kB luciferase, 16 h | inhibition, % at 4 µM | 2,700 tested, 27% active | AID 435020;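 active = inhibition reaching about 45% at 4 µM in either replicate, limit read from the data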;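 note: plate controls were PMA/ionomycin stimulated DMSO wells for no effect and unstimulated DMSO wells for full effect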
697 NFkB conf: inhibitors of the PMA/ionomycin-induced NF-kB reporter in 697 B cells, retest | shares compounds with 697 NFkB inh | 697 B-cell NF-kB luciferase, 16 h | inhibition, % at 4 µM | 2,000 tested, 35% active; in the data active = inhibition mostly above about 28%, no sharp cut-off; inactive = mostly below about 22%
Mdm2 MdmX conf: human Mdm2/MdmX binding inhibition, confirmed; shares compounds with Mdm2-MdmX inh; luminescent assay; inhibition, % at 8 µM; 10,000 tested, 55% active; AID 489028; in the data active = inhibition above about 40%
FLuc counter: inhibits full-length luciferase, flagging false Mdm2/MdmX hits. shares compounds with Mdm2-MdmX inh. SaOS-2 full-length luciferase counterscreen, luminescence. inhibition, % at 8 µM. 6,200 tested, 77% active;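 active = mean inhibition at 8 µM reaching about 37%, which flags the compound as non-specific, limit read from the data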;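 note: p53-null SaOS-2 cells with luciferase driven by a doxycycline-inducible promoter; compound on cells about two nights before reading with doxycycline added after day one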
* = called active by the depositor; i = inactive; / = no result given. In the library only some 4.7% were active in any assay of this set; here they are far more common.

SMILES	Jurkat NFkB inh	IMP-1 inh	Mdm2-MdmX inh	aSyn UTR inh	697 NFkB inh	VIM-2 inhibitor	Jurkat NFkB conf	Mdm2 MdmX conf	FLuc counter	others
Cc1cccc(NS(=O)(=O)c2ccc(-c3cnc(C4CC4)o3)cc2)c1C	60.3*	-3.7	84.9*	99.7*	-28.0	-3.2	66.2*	65.5*	75.6*
CCOc1ccc(C(=O)Nc2ccc(N3CCN(C(C)=O)CC3)cc2)cc1[N+](=O)[O-]	14.3	-1.9	-5.1	-3.3	8.1	-1.1	/	/	/
CCC(C(=O)OCC(=O)N1CCN(S(=O)(=O)c2ccc(C)cc2C)CC1)c1ccccc1 (configuration not stated)	6.9	/	14.0	/	11.2	/	/	/	/
O=C(Cn1nc(C(=O)O)c2ccccc2c1=O)Nc1cc(S(=O)(=O)N2CCCCC2)ccc1Cl	-0.9	/	-3.5	/	-5.8	/	/	/	/
O=C(/C=C/Nc1ccc(F)cc1F)c1cccs1	-168.2	-2.8	-207.1	-12.9	-364.2	-1.7	-37.4	/	/	697 NFkB conf=-196.8
Nc1c(-c2cccs2)cnc2c(-c3ccc(F)cc3)cnn12	-146.8	-4.8	-101.0	-164.6	-318.8	-2.7	/	/	/	697 NFkB conf=-358.2
O=C(CCCN1C(=O)/C(=C/c2ccccc2)SC1=S)Nc1ccc(C(=O)O)c(O)c1	-16.4	-3.7	19.1	2.2	27.2	-1.1	/	/	/
COc1ccc(NC(=O)CS(=O)(=O)c2ccccc2Cl)cc1	7.1	1.5	-20.9	-17.8	-9.6	-1.2	/	/	/
COc1cc(/C=C/c2ccc3cccc(O)c3n2)cc(OC)c1OC	96.7*	0.2	84.0*	-23.7	-182.0	0.8	35.0	76.2*	27.2
Oc1ccc2ccccc2c1N=Nc1ccccn1	62.0*	-4.5	63.4*	74.7*	-8.5	-1.9	52.1*	74.1*	28.0
Cc1c(C(=O)Nc2cccc(Cl)c2)oc2ccc(S(=O)(=O)N3CCC4(CC3)OCCO4)cc12	59.7*	-1.9	60.5*	-16.4	-37.1	-0.5	30.4	67.0*	32.3
Cc1cc(C(=O)N2CC=C(c3ccccc3)CC2)c2ccccc2n1	67.4*	/	54.9*	43.3	-15.8	/	45.3	74.1*	65.1*
Cc1ccsc1/C=N/N=C/c1sccc1C	-172.6	-3.1	-218.6	-181.2	-298.9	-0.7	-99.0	/	/	697 NFkB conf=-230.3
O=C(c1ccco1)N1CCN(C(=O)N2c3ccccc3Sc3ccccc32)CC1	58.9*	-2.9	51.8*	80.9*	-74.1	-0.5	55.4*	63.0*	92.0*
COc1cc(SC)ccc1C(=O)Nc1nc2ccccc2[nH]1	98.6*	-2.0	100.2*	131.5*	92.2*	-3.7	97.5*	99.2*	1.5	697 NFkB conf=97.9*
Cc1nc2ccccc2n1-c1nc(-c2ccco2)cc(C(F)(F)F)n1	83.1*	-0.6	77.2*	90.4*	-43.3	-1.2	29.8	100.2*	8.5
Oc1cccc(/C=C/c2ccc3cccc(O)c3n2)c1	-167.2	-0.5	-90.6	-11.6	-360.4	-1.3	-142.2	/	/	697 NFkB conf=-77.1
CCOc1ccc(NC(=O)Nc2cccc(C(=O)O)c2)cc1	82.4*	0.0	70.2*	107.7*	81.5*	-0.6	79.8*	70.5*	21.3	697 NFkB conf=77.0*
Cc1cc2sc3ccc(C#CC4(O)CCCCC4)cc3c(=O)c2cc1C	83.3*	/	94.4*	102.2*	88.2*	/	96.8*	96.8*	54.3*	697 NFkB conf=74.8*
c1ccc(N2CCN(c3nc4cc5c(cc4s3)OCCO5)CC2)cc1	-45.5	-2.0	-87.8	-156.8	-156.3	-2.4	/	/	/
Cc1ccc(C)c(NS(=O)(=O)c2ccc(-c3cnc(C4CC4)o3)cc2)c1	61.2*	-2.9	71.3*	93.2*	-211.1	-4.5	60.0*	54.8*	80.5*
COc1cc(C2=NOC(C(=O)NCc3ccc(F)cc3)C2)cc(OC)c1OC (configuration not stated)	68.3*	-2.8	60.6*	77.1*	28.6	-1.6	52.0*	57.6*	83.1*
CCOc1ccc(OCc2cccc(C(=O)O)c2)cc1	88.0*	/	60.9*	83.6*	92.1*	/	90.2*	93.8*	7.2	697 NFkB conf=76.6*
O=C(N/N=C\c1cc(Br)ccc1O)c1ccc(S(=O)(=O)N2CCCCC2)cc1	53.6*	-1.7	70.3*	109.7*	-26.3	-2.8	32.5	75.0*	21.3
O=c1c2ccccc2oc2ccc(-c3ccc4cc[nH]c4c3)cc12	-3.4	/	-106.2	/	-498.2	/	/	/	/	697 NFkB conf=i
SMILES	Jurkat NFkB inh	IMP-1 inh	Mdm2-MdmX inh	aSyn UTR inh	697 NFkB inh	VIM-2 inhibitor	Jurkat NFkB conf	Mdm2 MdmX conf	FLuc counter	others
CCOC(=O)c1c(N)sc(C(=O)Nc2ccccc2)c1C	-165.9	1.4	-203.9	-47.2	-165.2	-0.9	-114.2	/	/
Clc1ccc(-c2cnn3c(-c4ccncc4)ccnc23)cc1	-159.1	-0.3	-44.9	-17.4	-376.2	-0.8	-88.8	/	/	697 NFkB conf=-299.8
O=C(Nc1ncc(Cc2ccc(SC(F)F)cc2)s1)c1ccc(OC(F)F)cc1	75.9*	-0.7	61.8*	-128.6	-494.7	-1.7	57.7*	63.7*	95.9*	697 NFkB conf=-274.2
COC(=O)c1ccc(-c2ccco2)n1Cc1cccc(C)c1	-5.7	2.2	12.9	5.3	7.8	-4.7	/	/	/
COc1cc(/C=C/[N+](=O)[O-])ccc1OCc1cccc(C(=O)O)c1	69.3*	0.6	55.2*	96.8*	-58.2	-1.6	43.1	47.0*	35.1
O=C(CCSc1ccc(Cl)cc1)N1CCN(S(=O)(=O)c2ccccc2)CC1	-14.2	/	6.6	/	9.4	/	/	/	/
Cc1cccc(C(=O)N[C@H](C(=O)Nc2nc3ccccc3[nH]2)C(C)C)c1	60.1*	-3.8	73.5*	96.1*	-9.8	-4.6	37.3	68.2*	99.6*
O=C(NC(=S)Nc1ccc(Cl)cn1)c1cccs1	-163.8	-2.0	-86.5	-92.3	-323.9	-6.6	-100.5	/	/	697 NFkB conf=-166.8
Cc1ccc(Cc2cc(-c3ccc(C)cc3)n[nH]c2=O)cc1	-21.6	-3.7	-7.9	-24.8	-6.7	-3.4	/	/	/
COc1ccc(N=C2S/C(=C\c3ccc(Cl)c([N+](=O)[O-])c3)C(=O)N2CCN(C)C)cc1	50.8*	-3.4	100.1*	80.6*	3.6	5.9	12.2	67.0*	14.1
CN(C)CC(CCC(CN(C)C)C(O)(c1ccccc1)c1ccccc1)C(O)(c1ccccc1)c1ccccc1 (configuration not stated)	64.7*	-2.2	100.3*	101.2*	10.6	-4.9	15.2	99.2*	51.8*
C[C@@H](NCCc1ccc(O)cc1)[C@@H](O)c1ccc(O)cc1	9.0	/	-9.9	0.1	21.7	/	/	/	/
